Assay outcomes deposited in PubChem BioAssay by several laboratories.
Runt-CBFb FRET: inhibitors of human RUNX1 Runt domain binding to CBFb; inhibition, % at 20 µM; Cerulean-Runt/Venus-CBFb FRET ratio 530/480, 1 h; 220,000 compounds, 0.46% hits; Q01196+Q13951;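 active = inhibition over about 50% at 20 µM in the single-dose screen, limit read from the data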;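 note: 0% = DMSO wells and 100% = excess unlabeled CBFb competitor control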
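Schedule: protein complex preformed 1 h, compound exposure 1 h, room temperature, dark; test system: Cerulean-labeled Runt domain protein; amount: 100 nM per protein; buffer or medium: Tris 50 mM pH 7.5, KCl, K2SO4, 0.01% BSA; read-out: loss of energy transfer signal; detection: FRET fluorescence; controls: 5 µM unlabeled CBFb as full-inhibition high control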
Runt-SMMHC FRET: Runt domain-CBFb-SMMHC interaction inhibition. Cerulean-Runt/Venus-CBFb-SMMHC FRET ratio 530/480, 1 h. Q01196+Q13951. 220,000 compounds, 0.74% hits. AID 1434. inhibition, % at 20 µM;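 active = mean inhibition across duplicate retests at 20 µM reaching about 50%, limit read from the data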;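 note: 0% = DMSO wells and 100% = wells with excess untagged CBFb-SMMHC; inhibitors lower the FRET ratio by blocking Runt binding to CBFb-SMMHC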
TbHK1 inh: T. brucei hexokinase 1 inhibition; recombinant TbHK1, G6PDH-coupled NADH A340; inhibition, % at 10 µM; 220,000 compounds, 0.11% hits;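 active = inhibition of 50% or more in the single-dose primary screen; inactive = inhibition below 50%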
Hck Nef HTS: inhibitors of human Hck kinase activated by Nef. P08631. Recombinant Hck-YEEI plus Nef, Z-Lyte FRET kinase assay. inhibition, % at 20 µM. 220,000 compounds, 0.68% hits;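 active = Hck-Nef kinase inhibition above about 50%, limit read from the data; inactive = inhibition below that limit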;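 note: 0% = DMSO with Hck plus Nef and 100% = Hck alone without Nef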
Target sequence (P08631 whole entry, looked up): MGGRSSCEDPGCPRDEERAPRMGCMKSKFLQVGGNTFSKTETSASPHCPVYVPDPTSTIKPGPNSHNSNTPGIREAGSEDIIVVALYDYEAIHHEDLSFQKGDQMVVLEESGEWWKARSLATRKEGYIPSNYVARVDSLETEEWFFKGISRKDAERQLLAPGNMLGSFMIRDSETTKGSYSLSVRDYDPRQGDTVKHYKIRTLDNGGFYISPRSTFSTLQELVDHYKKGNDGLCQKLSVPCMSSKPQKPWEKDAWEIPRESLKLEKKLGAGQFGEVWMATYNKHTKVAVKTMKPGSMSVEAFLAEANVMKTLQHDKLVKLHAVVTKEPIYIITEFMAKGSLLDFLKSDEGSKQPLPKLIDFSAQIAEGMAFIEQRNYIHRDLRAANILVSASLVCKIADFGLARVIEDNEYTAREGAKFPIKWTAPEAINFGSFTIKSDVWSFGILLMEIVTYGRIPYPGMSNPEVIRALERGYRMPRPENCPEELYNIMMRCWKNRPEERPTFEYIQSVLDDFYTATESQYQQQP
RanGTP-Impb inh: inhibitors of RanGTP-importin-beta interaction, primary screen, biochemical, FRET, CFP-Ran, YFP-importin-beta, homogeneous. inhibition, % (no concentration beside the values). AID 2216. 300,000 compounds, 1.1% hits. cell-free CFP-Ran/YFP-importin-beta FRET ratio;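 active = more than half of the replicate wells show a fall in the fluorescence ratio signal beyond about 16%, limit read from the data, passing the limit was not always enough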;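 note: 0% = DMSO wells and 100% = Ran loaded with GDP instead of GTP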
* marks the source's active call; other numbers are inactive results; ? = inconclusive; nt = no result shown; + = active, no number. Shown are actives, neighbours in structure and some others; about 1.9% of the full set was active somewhere.

SMILES	Runt-CBFb FRET	Runt-SMMHC FRET	TbHK1 inh	Hck Nef HTS	RanGTP-Impb inh
C#CCSc1nc(N)c2c(n1)OC(N)=C(C#N)C2c1cccnc1 (centres undefined)	0.2	3.0	-0.9	5.5	60.5*
C[C@]12CCC(=O)CC1=CCC1C3CC=C(C#N)[C@@]3(C)CC[C@@]12O (some centres undefined)	nt	nt	nt	nt	5.4
Cc1nc2cc(C)c(C)cc2s1	-1.3	-1.4	-3.5	-0.3	-0.6
Cc1ccc(C)c(NC(=S)NCCN(C2CCCCC2)C2CCCC2)c1	-0.1	3.8	1.7	16.3	1.0
CCN(CC)S(=O)(=O)c1cc(NC(=O)CNc2cccc(S(=O)(=O)N3CCCC3)c2)ccc1C	nt	nt	nt	nt	1.3
COC(=O)C1=CN(C(C)C)C=C(C(=O)OC)C1c1cccc(OC)c1	71.5*	-15.6	0.2	60.6*	66.2*
CC(=O)Nc1ccc(S(=O)(=O)Oc2cccc(/C=N/N=C3/NC(=O)C(CC(=O)O)S3)c2)cc1 (centres undefined)	1.4	2.4	-30.0	4.7	3.1
COc1ccc2nc3cc(Cl)ccc3c(Nc3cc(C(C)C)c(O)cc3C)c2c1	76.7*	50.5*	0.3	5.1	115.2*
COc1ccccc1-n1c(SCc2cc(=O)oc3cc(O)ccc23)nc2ccccc2c1=O	33.8	69.7*	-5.3	33.7	-1.5
CCOCCc1nnc(NC(=O)C2CC(=O)N(CCc3ccc(F)cc3)C2)s1 (centres undefined)	nt	nt	nt	nt	1.1
COc1ccc(CCNc2nc(-c3ccc(F)cc3)c(CC(=O)O)s2)cc1OC	nt	nt	nt	nt	3.2
CC(C)(C)c1ccc(C(=O)NNc2cc(N3CCOCC3)nc(N3CCOCC3)n2)cc1	-0.7	-6.4	7.8	17.9	85.2*
NC(=O)CC(NC(=O)Cc1ccc(Br)cc1)c1ccc(NCCc2ccc(Cl)cc2)c([N+](=O)[O-])c1 (centres undefined)	-8.2	-11.4	18.3	35.9	7.1
CCn1c(C)c(C(C)=O)c(N2CCN(c3cccc(Cl)c3)CC2)nc1=S	-37.5	54.2	-12.8	-2.5	28.5*
Cc1cccc(N=c2oc3cc(O)ccc3cc2C(N)=O)c1	10.4	79.3*	-7.7	152.8*	-2.3
CNC(C)C#Cc1ccc2sc3cccc(OC)c3c(=O)c2c1 (centres undefined)	nt	nt	nt	nt	38.4*
CCOC(=O)c1cc(C(=O)OCC)c2ccccn2c1=O	97.4*	60.5*	-16.7	95.3*	66.1*
O=C(O)c1ccc(NS(=O)(=O)c2cccc(C(=O)Nc3cccc(C(=O)O)c3)c2)cc1	nt	nt	nt	nt	1.0
N#CC1=C(N)Oc2cc(N)ccc2C1c1cccnc1 (centres undefined)	-4.2	-3.5	-6.6	0.1	23.7*
N#CC(C#N)=C1C=C2C=C(N3CCOCC3)CCC2CC1 (centres undefined)	19.9	86.5*	-0.3	15.6	-1.6
COc1cc(NS(=O)(=O)c2c(C(=O)N3CCOCC3)c(C)n(C)c2C)cc(OC)c1OC	nt	nt	nt	nt	2.0
CNC(=S)Nc1cccc(C(C)=O)c1	-2.1	0.3	-6.3	72.6*	-9.0
COc1cc(-n2c(N)c(C(=O)NCc3ccco3)c3nc4ccccc4nc32)cc(OC)c1OC	4.4	-7.2	-10.3	2.6	12.3
COC(=O)C1=CN(C(C)C)C=C(C(=O)OC)C1c1cc(Br)c(OC)c(OC)c1	114.5*	75.1*	-1.8	61.0*	59.3*
CCCc1cc(-n2ccnc2)n2c(nc3ccccc32)c1C#N	88.5*	61.6*	-6.4	5.5	?
SMILES	Runt-CBFb FRET	Runt-SMMHC FRET	TbHK1 inh	Hck Nef HTS	RanGTP-Impb inh
O=S1(=O)CC2NC(=S)N(c3cccc(Br)c3)C2C1 (centres undefined)	3.8	0.7	-2.7	9.9	-2.3
Cc1ccc(-n2nc3c(=O)n(CCCC(=O)N4CCC(C(N)=O)CC4)nc(C)c3c2C)cc1	nt	nt	nt	nt	-2.3
Cc1cc2c(c(=O)n1CCCn1ccnc1)C(c1ccco1)C(C#N)=C(N)O2 (centres undefined)	46.1	107.9*	-0.4	-0.6	5.3
COCCCNC(=O)c1c(N)n(-c2ccccc2)c2nc3ccccc3nc12	54.5*	81.0*	-30.5	10.1	87.0*
c1ccc2[nH]c(CN3CCOCC3)nc2c1	0.1	0.9	-6.4	2.2	0.3
CCOC(=O)c1c(NC(=O)CSc2nc3cc(Cl)ccc3c(=O)n2Cc2ccco2)sc(C(=O)N(C)C)c1C	-4.8	2.5	-8.2	24.8	?
O=C(CCCCCNC(=O)N1CCn2c1nc1ccccc12)NCc1ccc(F)cc1	nt	nt	nt	nt	4.4
COCCNC(=O)c1c(N)n(CCCn2ccnc2)c2nc3ccccc3nc12	39.5	41.0	-0.1	32.4	113.5*
CCOc1ccc(CN2CCN(Cc3cccn3-c3cccnc3)CC2CCO)cc1 (centres undefined)	0.2	3.0	0.1	19.6	-5.6
CCCn1nc(NC(=O)COC)c2cc3cc(C)ccc3nc21	nt	nt	nt	nt	23.3*
Cc1ncc(CO)c2cc(C(=O)Nc3ccccc3Cl)c(=Nc3cccc(C(N)=O)c3)oc12	nt	nt	nt	nt	-1.5
C=CCn1c2ccccc2c2n[nH]c(=S)nc21	nt	nt	nt	nt	1.7
COc1cccc(N=c2oc3cc(O)ccc3cc2C(=O)NCC2CCCO2)c1 (centres undefined)	51.5*	90.5*	-11.7	82.4*	179.9*
CC(C)Cn1nc(NC(=O)c2ccco2)c2cc3ccccc3nc21	30.1	75.2	-3.4	-7.6	51.3*
CC(=O)c1c(N2CCN(c3ccccn3)CC2)nc(=S)n(-c2ccccc2)c1C	93.1*	98.8*	-9.0	19.4	57.0*
N=c1c(C(=O)NC2CCCC2)cc2c(=O)n3ccccc3nc2n1CCN1CCOCC1	99.2*	76.9*	-7.0	34.5	99.1*
O=S(=O)(O)c1ccc(N2N=C(c3ccccc3)CC2c2ccccc2)cc1 (centres undefined)	5.2	21.6	-19.1	85.2*	?
COc1ccc2nc(N=Nc3ccc(N(C)C)cc3)sc2c1	-4.9	-1.9	-2.5	3.9	nt
CCCCn1c(N)c(N(CC(C)C)C(=O)c2ccc(S(=O)(=O)N3CCCCCC3)cc2)c(=O)[nH]c1=O	nt	nt	nt	nt	1.8
CCOc1ccccc1NC(=O)Cn1c(=O)n(-c2ccc(OC)cc2OC)c(=O)c2c(C)c(C(=O)N(CC)CC)sc21	-8.9	-2.7	-7.9	20.5	2.4
COCCCn1c(=N)c(C(=O)NCC2CCCO2)cc2c(=O)n3ccccc3nc21 (centres undefined)	12.5	65.3*	-8.1	+	172.4*
O=C1N=C2N(CCN3CCCCC3)c3ccccc3N2/C1=C\c1ccc([N+](=O)[O-])o1	nt	nt	-10.3	37.5	nt
Cc1cc(C)c2c(=O)n(CC(=O)NC3CCCC3)sc2n1	1.5	52.6*	-6.2	-140.6	-1.9
CCOC(=O)/C=C1\SCC(=O)N1CC(=O)NC(c1ccccc1)c1ccccc1	-5.3	0.3	30.9	2.6	-3.2
Cc1ccc2nc3c(cc2c1)c(NC(=O)c1ccco1)nn3CC(C)C	49.8	81.2*	19.5	17.1	78.4*
Cc1ccc(C2C3=C(CCCC3=O)Nc3[nH]c(=S)[nH]c(=O)c32)cc1 (centres undefined)	48.0	60.1*	-5.1	-25.1	2.8
CCN1/C(=C/C=C/c2oc3ccc(-c4ccccc4)cc3[n+]2CC)Oc2ccc(-c3ccccc3)cc21	-57.8	-265.9	100.7*	-13.8	-0.1
